Like-named read-outs stand apart in the source and are kept apart here.
Key:
[1] = varying degrees of impaired hepatic function; cited from earlier work
[2] = Tolerability after single dose; format: in vivo, human; settings: single 0.4 U/kg s.c. dose(s)
In short: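 Adults 18–85 y, BMI ≤40 kg/m2, in five renal-function groups. 0.4 U/kg s.c. into thigh: non-ESRD once; ESRD twice, post-hemodialysis and ~13 h pre-hemodialysis. In-house ≥48 h; follow-up 7–21 days after last dose. Also physical exam, biochemistry, hematology, urinalysis. AEs graded for severity and relationship; severe hypoglycemia = requiring assistance (ADA). Blood glucose sampled to 68 h (ESRD) or 120 h.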

[3] = cited from earlier work
[4] = format: in vivo, human; settings: single 0.4 U/kg s.c., geometric mean (CV %), n = 6; for AUC0–∞ / C max: serum, ELISA
In short: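 Subjects grouped by screening Cockcroft–Gault creatinine clearance. Non-dialysis subjects received one 0.4 U/kg subcutaneous dose (100 U/mL) into a lifted thigh skin fold at 0800 hours. Serum was sampled pre-dose through 120 h. Concentrations were measured by validated sandwich ELISA (mouse anti-human-insulin monoclonal capture, biotinylated mouse monoclonal detection; serum LLOQ 20 pM). Parameters came from individual concentration–time curves; CL/F = dose/AUC0–∞.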

[5] = cited from earlier work; remark: listed apart in the source
[6] = mild renal impairment (CLCR 50–80 mL/min)
[7] = moderate renal impairment (CLCR 30–49 mL/min)
[8] = normal renal function (CLCR >80 mL/min)
[9] = severe renal impairment (CLCR <30 mL/min)

Insulin degludec
effect of impaired hepatic function on ultra-long pharmacokinetic properties [1]: preserved | severe adverse events ([2]; 32 subjects exposed): None | severe hypoglycemic episodes ([2]; all subjects): No severe hypoglycemic episodes | within-subject variability in glucose-lowering effect (AUC values) compared with insulin glargine [3]: four-times lower | CL/F (apparent clearance, dose/AUC0–∞) [4, 6]: 19.1 (31) mL/h/kg | AUC0–∞ [4, 6]: 126,096 (49) pmol·h/L | C max [4, 6]: 3,502 (30) pmol/L | CL/F (apparent clearance, dose/AUC0–∞) [4, 7]: 20.5 (39) mL/h/kg | AUC0–∞ [4, 7]: 117,646 (32) pmol·h/L | C max [4, 7]: 3,237 (39) pmol/L | CL/F (apparent clearance, dose/AUC0–∞) [4, 8]: 22.0 (32) mL/h/kg | AUC0–∞ [4, 8]: 109,472 (26) pmol·h/L | C max [4, 8]: 3,085 (28) pmol/L | CL/F (apparent clearance, dose/AUC0–∞) [4, 9]: 18.9 (24) mL/h/kg | AUC0–∞ [4, 9]: 127,268 (28) pmol·h/L | C max [4, 9]: 3,918 (28) pmol/L

insulin detemir
effect of impaired renal function on pharmacokinetics [5]: reportedly unaffected

regular human insulin
effect of impaired renal function on pharmacokinetics ([5]; patients with diabetes): affect the pharmacokinetics

insulin lispro
effect of impaired renal function on pharmacokinetics ([5]; patients with diabetes): affect the pharmacokinetics

insulin aspart
effect of impaired renal function on pharmacokinetics [5]: reportedly unaffected

— article PMC3899495 (Clinical Pharmacokinetics, 2013)
